The structures appear in SMILES notation. Converted amounts (≈) assume the structure as drawn. The source made the active and inactive calls. The calls are words filed in the database; no cut-off is given here.

The source of these data is ChEMBL document CHEMBL4014285, “Novel, highly potent systemic glucokinase activators for the treatment of Type 2 Diabetes Mellitus” (Bioorg Med Chem Lett, 2017).

Series [1] deals with T1, Hexokinase-4 (Homo sapiens, UniProt P35557).
T1 sequence (P35557 whole entry): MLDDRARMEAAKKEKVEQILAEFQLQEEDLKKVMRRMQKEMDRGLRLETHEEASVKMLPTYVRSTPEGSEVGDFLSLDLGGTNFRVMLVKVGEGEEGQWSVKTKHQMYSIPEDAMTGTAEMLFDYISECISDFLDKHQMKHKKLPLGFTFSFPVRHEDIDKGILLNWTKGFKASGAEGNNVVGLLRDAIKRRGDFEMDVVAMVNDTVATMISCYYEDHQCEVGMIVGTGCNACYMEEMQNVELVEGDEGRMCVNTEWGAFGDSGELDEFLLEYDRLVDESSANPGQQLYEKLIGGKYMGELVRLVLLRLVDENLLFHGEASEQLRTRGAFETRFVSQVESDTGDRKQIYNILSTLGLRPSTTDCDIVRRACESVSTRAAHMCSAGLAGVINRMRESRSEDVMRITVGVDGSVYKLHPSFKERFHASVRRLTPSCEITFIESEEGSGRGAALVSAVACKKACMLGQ
Briefly: Activation of recombinant human glucokinase assessed as conversion of D-glucose to D-glucose-6-phosphate in presence of 2.5 mM glucose by G6PDH coupled spectrophotometric assay. The method in brief: (§1)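 Recombinant human GK; ATP-dependent D-glucose-6-phosphate formation from D-glucose at 2.5 or 10 mM, read by continuous glucose-6-phosphate dehydrogenase coupled spectrophotometry. Activators titrated at 1% DMSO final, DMSO as control. EC50 = concentration giving half of maximal increase in product formation; maximum activity expressed as percent velocity increase vs DMSO at saturating activator. Single titration.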

The target of series [2] is T1, Hexokinase-4. Briefly: Activation of recombinant human glucokinase assessed as conversion of D-glucose to D-glucose-6-phosphate in presence of 10 mM glucose by G6PDH coupled spectrophotometric assay. The method in brief: as §1
Series [3] concerns the target T2, Hexokinase-4 (Rattus norvegicus, UniProt P17712).
T2 sequence (P17712 whole entry): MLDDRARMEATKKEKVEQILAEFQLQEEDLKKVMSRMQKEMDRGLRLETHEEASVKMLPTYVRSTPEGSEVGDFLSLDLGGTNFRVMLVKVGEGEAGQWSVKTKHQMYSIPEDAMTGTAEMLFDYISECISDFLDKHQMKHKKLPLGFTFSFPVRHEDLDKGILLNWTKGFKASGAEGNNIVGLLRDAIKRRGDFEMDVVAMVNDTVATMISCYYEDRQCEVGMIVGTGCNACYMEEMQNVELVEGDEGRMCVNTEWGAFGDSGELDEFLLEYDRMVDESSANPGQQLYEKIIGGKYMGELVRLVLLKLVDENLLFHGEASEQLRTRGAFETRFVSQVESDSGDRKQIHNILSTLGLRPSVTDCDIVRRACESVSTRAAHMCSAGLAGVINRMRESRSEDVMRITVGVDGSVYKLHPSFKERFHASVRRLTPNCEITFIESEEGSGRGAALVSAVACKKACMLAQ
Briefly: Activation of glucokinase in primary rat hepatocytes assessed as increase in D-2-deoxyglucose-6-phosphate level in presence of D-2-deoxyglucose by HILIC LC-MS method. It is filed as cell-based. In outline:
(§2)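 GKACA cell assay in rat INS-1 Clone-13 insulinoma cells or freshly isolated primary rat hepatocytes; intracellular D-2-deoxyglucose-6-phosphate formed from exogenous D-2-deoxyglucose quantified by HILIC LC-MS; EC50 from a single titration.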

The target in series [4] is T2, Hexokinase-4. Put plainly: Activation of glucokinase in rat INS-1 cells assessed as increase in D-2-deoxyglucose-6-phosphate level in presence of D-2-deoxyglucose by HILIC LC-MS method. It counts as cell-based. In outline:
as §2

Series [5] addresses T3, Hexokinase-4 (Homo sapiens) (UniProt P35557).
T3 sequence (whole entry): T1 sequence (P35557 whole entry)
Put plainly: Activation of recombinant human glucokinase assessed as conversion of D-glucose to D-glucose-6-phosphate in presence of 2.5 mM glucose by G6PDH coupled spectrophotometric assay relative to control. In outline:
as §1

Series [6] deals with T3, Hexokinase-4 (Homo sapiens). Put plainly: Activation of recombinant human glucokinase assessed as conversion of D-glucose to D-glucose-6-phosphate in presence of 10 mM glucose by G6PDH coupled spectrophotometric assay relative to control. The method in brief:
as §1

The test system of series [7] is Mus musculus. Briefly: Antidiabetic activity in HFD-fed C57BL/6 mouse assessed as decrease in blood glucose level at 0.03 mg/kg, po measured after 30 mins. It is filed as functional, organism-based. The method in brief:
(§3)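 C57BL/6 mice fed high fat diet for 3 weeks, baseline blood glucose ~200 mg/dl, dosed orally at 0.01, 0.03 and 0.1 mg/kg. Blood glucose followed from 30 min through 4 h post dose, with blood glucose AUC over the period; plasma insulin also measured.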

Series [8] concerns Mus musculus. Briefly: Antidiabetic activity in HFD-fed C57BL/6 mouse assessed as increase in plasma insulin level at 0.03 to 0.1 mg/kg, po. It counts as functional, organism-based. In outline:
as §3

The subject of series [9] is Mus musculus. Briefly: Antidiabetic activity in HFD-fed C57BL/6 mouse assessed as reduction in blood glucose AUC at 0.03 to 0.1 mg/kg, po measured at 4 hrs post dose. It counts as functional, organism-based. In outline:
as §3

A short description of series [10]: Solubility of the compound at pH 7. It counts as physicochemical. The settings on record: buffer.
The nature of series [11]: Solubility of the compound at pH 2. It is filed as physicochemical. The note with it: buffer.

`CN1C(=O)CCC1c1cc2[nH]c(-c3ccc(C(C)(C)O)cn3)cc2cc1Oc1ccc(S(C)(=O)=O)nc1` (stereo in doubt; 4) [listing 1 of 2 here]: the EC50 (usually the midpoint of the concentration-response curve) in series [1] was found to be 4.8 nM; in series [2] it was 2.1 nM; in series [3], 5.2 nM; in [4], 3.9 nM.

Take `CN1C(=O)CCC1c1cc2[nH]c(-c3ccc(C(C)(C)O)cn3)cc2cc1Oc1ccc(S(C)(=O)=O)nc1` (stereo in doubt; 4-en) [listing 1 of 2 here]: the figures for the %max in [5] and in series [6] were 581% and 132%, respectively.

Consider `CN1C(=O)CCC1c1cc2[nH]c(-c3ccccn3)cc2cc1Oc1ccc(S(C)(=O)=O)nc1` (stereo in doubt; 1-en) [listing 1 of 2 here], for which the EC50 in series [1] stood at 4.2 nM; in [2], 0.8 nM; in [3], 93 nM; in [4], 33 nM.

With `CN1C(=O)CCC1c1cc2[nH]c(-c3ccc(C(F)(F)F)cn3)cc2cc1Oc1ccc(S(C)(=O)=O)nc1` (stereo in doubt; 5) [listing 1 of 2 here], the results for the %max in series [5] and in [6] were 764% and 174%, respectively.

`CCS(=O)(=O)c1ccc(Oc2cc3cc(-c4ccc(C(F)(F)F)cn4)[nH]c3cc2C2CCC(=O)N2C)cc1` (stereo not given): the %max in series [5] came to 602%; in [6] it was 158%. The EC50 in [1] was found to be 2 nM; in series [2], 1.4 nM; in [3], 174 nM; in series [4] it was 1.7 nM.

As for `CN1C(=O)CCC1c1cc2[nH]c(-c3ccccn3)cc2cc1Oc1ccc(S(C)(=O)=O)nc1` (single isomer, unassigned; ent-1), the values for the %max in series [5] and in [6] were 784% and 193%, respectively. The result in [7], in [8] and in series [9] was Active.

As to `CN1C(=O)CCC1c1cc2[nH]c(-c3ccc(C(C)(C)O)cn3)cc2cc1Oc1ccc(S(C)(=O)=O)nc1` (stereo in doubt; 4) [listing 2 of 2 here], the values for the %max in [5] and in series [6] were 739% and 173%, respectively.

As for `CN1C(=O)CCC1c1cc2[nH]c(-c3cnccn3)cc2cc1Oc1ccc(S(C)(=O)=O)nc1` (stereo in doubt; 3) [listing 1 of 2 here], the EC50 in [1] turned out to be 4.5 nM; in series [2] it was 4.2 nM; in series [3], 23 nM; in series [4], 7.2 nM.

As to `CN1C(=O)CCC1c1cc2[nH]c(-c3ccc(C(F)(F)F)cn3)cc2cc1Oc1ccc(C(=O)O)cc1` (stereo not given), the values for the %max in [5] and in series [6] were 683% and 179%, respectively. The EC50 in [1] worked out at 24 nM; in [2], 9.6 nM; in series [3] it was 728 nM; in [4], 2110 nM. Moreover, the solubility – broadly, how much of the substance goes into solution per volume – in series [10] amounted to 113 µM (≈ 56 µg/mL); in series [11], 5 µM (≈ 2.48 µg/mL).

For the molecule `Cc1cnc(-c2cc3cc(Oc4ccc(S(C)(=O)=O)nc4)c(C4CCC(=O)N4C)cc3[nH]2)s1` (stereo in doubt; 2-en) [listing 1 of 2 here], the EC50 is 5.5 nM in series [1], 1 nM in [2], 77 nM in series [3] and 37 nM in [4].

For the molecule `CN1C(=O)CCC1c1cc2[nH]c(-c3cnccn3)cc2cc1Oc1ccc(S(C)(=O)=O)nc1` (stereo in doubt; 3) [listing 2 of 2 here], the %max amounted to 713% in series [5] and 188% in series [6].

Turning to `CCOC(=O)c1ccc(Oc2cc3cc(-c4ccc(C(F)(F)F)cn4)[nH]c3cc2C2CCC(=O)N2C)cc1` (stereo not given), the %max in series [5] came to 452%; in [6], 123%. In addition, the EC50 in series [1] amounted to 4.8 nM; in [2] it was 9.2 nM; in series [3], 232 nM; in series [4], 22 nM.

For the molecule `COC(=O)c1ccc(-c2cc3cc(Oc4ccc(S(C)(=O)=O)nc4)c(C4CCC(=O)N4C)cc3[nH]2)nc1` (racemic), the %max in series [5] worked out at 739%; in series [6] it was 184%. For the same molecule, the EC50 in [1] came to 8.2 nM; in series [2], 3.4 nM; in series [3], 20 nM; in [4], 7.8 nM.

For the molecule `CN1C(=O)CCC1c1cc2[nH]c(-c3cnccn3)cc2cc1Oc1ccc(S(C)(=O)=O)nc1` (stereo in doubt; 3-en) [listing 1 of 2 here], the EC50 in [1] was 48 nM; in series [2], 18 nM; in series [3], 1510 nM; in series [4], 247 nM.

`CN1C(=O)CCC1c1cc2[nH]c(-c3ccccn3)cc2cc1Oc1ccc(S(C)(=O)=O)nc1` (stereo in doubt; 1-en) [listing 2 of 2 here]: the %max in series [5] was found to be 628%; in series [6], 158%.

With `Cc1cnc(-c2cc3cc(Oc4ccc(S(C)(=O)=O)nc4)c(C4CCC(=O)N4C)cc3[nH]2)s1` (single isomer, unassigned) [listing 1 of 2 here], the results for the %max in [5] and in [6] were 620% and 168%, respectively.

For `CN1C(=O)CCC1c1cc2[nH]c(-c3ccc(C(F)(F)F)cn3)cc2cc1Oc1ccc(S(C)(=O)=O)nc1` (stereo in doubt; 5) [listing 2 of 2 here], the EC50 in [1] was 2.4 nM; in series [2], < 0.85 nM; in series [3] it was 2.7 nM; in [4], 2.5 nM.

Take `Cc1cnc(-c2cc3cc(Oc4ccc(S(C)(=O)=O)nc4)c(C4CCC(=O)N4C)cc3[nH]2)s1` (single isomer, unassigned) [listing 2 of 2 here]: the half-maximal effective concentration (EC50) in series [1] came to 4.5 nM; in [2] it was 3.8 nM; in series [3] it was 16 nM; in [4], 21 nM.

In the case of `CN1C(=O)CCC1c1cc2[nH]c(-c3cnccn3)cc2cc1Oc1ccc(S(C)(=O)=O)nc1` (stereo in doubt; 3-en) [listing 2 of 2 here], the %max in [5] came to 577%; in series [6], 155%.

Take `CN1C(=O)CCC1c1cc2[nH]c(-c3ccc(C(C)(C)O)cn3)cc2cc1Oc1ccc(S(C)(=O)=O)nc1` (stereo in doubt; 4-en) [listing 2 of 2 here]: the EC50 in [1] worked out at 31 nM; in series [2], 9.8 nM; in [3], 34 nM; in [4], 38 nM.

`CN1C(=O)CCC1c1cc2[nH]c(-c3ccc(C(F)(F)F)cn3)cc2cc1Oc1ccc(S(C)(=O)=O)nc1` (single isomer, unassigned; ent-2) [listing 1 of 2 here]: the %max in series [5] amounted to 583%; in [6], 141%.

As to `Cc1cnc(-c2cc3cc(Oc4ccc(S(C)(=O)=O)nc4)c(C4CCC(=O)N4C)cc3[nH]2)s1` (stereo in doubt; 2-en) [listing 2 of 2 here], the %max in [5] worked out at 482%; in series [6] it was 132%.

Take `CN1C(=O)CCC1c1cc2[nH]c(-c3ccc(C(F)(F)F)cn3)cc2cc1Oc1ccc(S(C)(=O)=O)nc1` (single isomer, unassigned; ent-2) [listing 2 of 2 here]: the EC50 was found to be 86 nM in [1], 31 nM in series [2], 199 nM in series [3] and 375 nM in [4].
